From ChEMBL document CHEMBL1153201, “Sulfonylureido thiazoles as fructose-1,6-bisphosphatase inhibitors for the treatment of type-2 diabetes” (Bioorg Med Chem Lett, 2010) come the findings set out here.

Data set [1] has as its target T1, Fructose-1,6-bisphosphatase 1 (Homo sapiens, UniProt P09467).
T1 sequence (P09467 whole entry): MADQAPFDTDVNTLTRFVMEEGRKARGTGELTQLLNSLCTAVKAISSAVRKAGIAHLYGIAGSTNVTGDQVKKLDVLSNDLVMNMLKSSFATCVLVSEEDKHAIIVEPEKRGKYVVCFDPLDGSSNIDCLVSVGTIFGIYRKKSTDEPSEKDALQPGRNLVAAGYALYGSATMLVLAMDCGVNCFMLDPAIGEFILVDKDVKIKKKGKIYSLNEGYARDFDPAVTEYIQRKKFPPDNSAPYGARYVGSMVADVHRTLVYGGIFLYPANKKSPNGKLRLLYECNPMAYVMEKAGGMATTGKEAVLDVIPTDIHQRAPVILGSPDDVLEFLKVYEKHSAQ
The data set can be described thus: Inhibition of FBPase in human liver.

Data set [2] in a line: Volume of distribution at steady state in mouse at 2.5 mg/kg, iv. The format is ADME, organism-based. The arrangement: dose 2.5 mg/kg, route intravenous. Particulars: in vivo, read-out: Vdss. Put shortly:
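Mouse given an iv bolus at 2.5 mg/kg; volume of distribution at steady state derived from plasma PK.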

Data set [3] in a line: Ratio of drug level in liver to plasma in mouse. The format is ADME, tissue-based. Particulars: liver and plasma.
The nature of data set [4]: Aqueous solubility of the compound. It is filed as physicochemical.
In data set [5] the target is T1, Fructose-1,6-bisphosphatase 1. Put plainly: Inhibition of FBPase in human liver in presence of fructose-2,6-bisphosphate, a substrate site inhibitor.
Data set [6] can be described thus: Permeability across PAMPA membrane. It is filed as ADME. Particulars: read-out: permeability. (In general: The PAMPA barrier holds no transporters, so it reflects passive diffusion.)
Data set [7] concerns Mus musculus. The data set can be described thus: Antidiabetic activity in C57BLKS db/db mouse assessed as reduction in glucose level at 100 mg/kg, po after 2 hrs relative to control. The format is functional. The arrangement: scale not given: the % may be the effect or the level left. Put shortly: (§1)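 Male db/db mice (13 weeks, C57BLKS background), block randomized by blood glucose, fasted 4 h, then given a single oral dose of 100 mg/kg in 0.3% Tween 80 (4 mL/kg); vehicle controls. Tail-tip blood glucose read by handheld meter at 0, 2, 4, 6 h post dose. Expressed as % lowering vs vehicle at the same time point; mixed-model statistics.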

Data set [8] in a line: Intrinsic clearance in mouse microsomes measured per mg of protein. It is filed as ADME, Microsome. Summed up:
(§2)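 Microsomal intrinsic clearance in human or mouse liver microsomes, expressed per mg microsomal protein.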

Data set [9] deals with T2, Fructose-1,6-bisphosphatase 1 (Mus musculus, UniProt Q9QXD6).
T2 sequence (Q9QXD6 whole entry): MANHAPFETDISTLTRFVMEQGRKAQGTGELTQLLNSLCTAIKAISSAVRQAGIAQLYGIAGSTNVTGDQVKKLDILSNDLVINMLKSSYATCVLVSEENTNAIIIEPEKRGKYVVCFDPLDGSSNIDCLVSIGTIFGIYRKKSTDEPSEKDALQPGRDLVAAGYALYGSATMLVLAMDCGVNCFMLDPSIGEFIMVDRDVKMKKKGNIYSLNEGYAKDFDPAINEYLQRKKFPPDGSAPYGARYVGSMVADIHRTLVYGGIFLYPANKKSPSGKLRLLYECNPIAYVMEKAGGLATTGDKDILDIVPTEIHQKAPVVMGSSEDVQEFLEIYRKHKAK
The data set can be described thus: Inhibition of FBPase in mouse liver.

Data set [10] in a line: Half life in mouse at 4.8 mg/kg. The note with it: in vivo. The arrangement: dose 4.8 mg/kg. It is filed as ADME, organism-based. Put shortly:
(§3)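 Mouse PK. Oral gavage at 4.8 mg/kg; oral bioavailability derived by reference to an iv bolus of 2.5 mg/kg.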

Data set [11] in a line: Oral bioavailability in mouse at 4.8 mg/kg. Particulars: in vivo. The format is ADME, organism-based. Put shortly:
as §3

Data set [12] relates to Mus musculus. Put plainly: Antidiabetic activity in C57BLKS db/db mouse assessed as reduction in glucose level at 100 mg/kg, po after 4 hrs relative to control. The format is functional. The arrangement: scale not given: the % may be the effect or the level left. Put shortly: as §1
For data set [13], the system named is Mus musculus. The data set can be described thus: Antidiabetic activity in C57BLKS db/db mouse assessed as reduction in glucose level at 100 mg/kg, po after 6 hrs relative to control. Details: scale not given: the % may be the effect or the level left. The format is functional. Summed up:
as §1

The subject of data set [14] is Mus musculus. The data set can be described thus: Antidiabetic activity in db/db mouse assessed as reduction in glucose level at 100 mg/kg, po after 6 hrs relative to control. It is filed as functional. The arrangement: scale not given: the % may be the effect or the level left. Put shortly:
as §1

Data set [15] can be described thus: Intrinsic clearance in human microsomes measured per mg of protein. The format is ADME, Microsome. Put shortly: as §2

The structures appear in SMILES notation. pEC50, pIC50: −log10 of the molar value. In brackets after ≈: the same amount, converted by molar mass.

The term pIC50 denotes −log10 of the IC50, conventionally taken in molar units. Usually Kp stands for tissue or fluid exposure divided by exposure in the circulation. Usually solubility stands for the concentration that dissolves in the medium under given conditions. Broadly, the microsomal CLint is the rate of metabolic loss divided by the concentration. As a reminder, the pEC50 is −log10 of the EC50, conventionally taken in molar units. The half-life is the time in which the quantity being followed falls by half. As a reminder, the bioavailability is the share of a dose that reaches the circulation, judged against a reference dose that is usually intravenous. `Cc1cc(S(=O)(=O)NC(=O)Nc2ncc(Br)s2)ccc1-c1ccc(F)nc1`: the pIC50 in data set [1] is 6.89; in data set [5], 7.05. In [2], the Vd stood at 0.1 L/kg. Moreover, the Kp in data set [3] came to 0.6. In addition, the solubility in [4] was found to be 465 µg/mL (≈ 987 µM). The Papp in [6] is 3.6 ×10⁻⁶ cm/s. The Activity with Mus musculus [7] is 5%; in the data set with Mus musculus [12] it was 13%; in the data set on Mus musculus [13], 32%; with Mus musculus [14], 32%. In addition, the microsomal CLint in data set [8] worked out at 5.1 µL/min/mg; in data set [15] it was 11.4 µL/min/mg. Also, the pEC50 in [9] was 5.00. Also, the half-life in data set [10] is 8.1 h. The same compound came in with a bioavailability in data set [11] of 70%.
